Source: PubChem BioAssay
Mdm2-MdmX inh: inhibitors of human Mdm2/MdmX interaction. O15151+Q00987. SaOS-2 split-luciferase Mdm2/MdmX complementation, luminescence. inhibition, % at 8 µM. hit rate 3% among 330,000. AID 485346;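 active = inhibition of at least 50% at 8 µM in the primary screen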
Jurkat NFkB inh: inhibitors of the PMA/ionomycin-induced NF-kB reporter in Jurkat cells | PMA/ionomycin-induced NF-kB luciferase reporter, luminescence | inhibition, % at 4 µM | hit rate 0.53% among 330,000 | AID 435003; in the data active = inhibition above about 50%
VIM-2 inh: blocks Pseudomonas aeruginosa VIM-2 metallo-beta-lactamase; inhibition, % at 5.6 µM; AID 1527; hit rate 0.89% among 290,000; purified VIM-2, nitrocefin hydrolysis, epi-absorbance fluorescence;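 active = inhibition above the mean of all tested compounds plus 3 SD, cutoff set per screening run, cut at about 7.5% in these data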;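 note: red hydrolysis product quenches plate fluorescence so inhibitors raise well fluorescence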
aSyn 5UTR inh: 5' untranslated region of α-synuclein, MLPCN primary screen. alpha-synuclein 5'UTR reporter, inhibitor activity. inhibition, % (tested at 7.5 µM). hit rate 0.82% among 300,000; in the data active = inhibition above about 60%;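 note: H4 neuroglioblastoma cells stably carrying SNCA 5'UTR luciferase fusion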
IMP-1 inh: blocks Pseudomonas aeruginosa IMP-1 metallo-beta-lactamase; purified IMP-1, nitrocefin hydrolysis, epi-absorbance fluorescence; inhibition, % at 5.6 µM; hit rate 0.45% among 290,000;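 active = inhibition above the mean plus 3 SD of all compounds in the same screening run, cut at about 4.5% in these data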
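Test system: recombinant IMP-1 enzyme, purified / Medium: HEPES buffer pH 7.1 with ZnSO4 and Brij 35 / Doses: single dose, 5.6 µM / Times: 25 °C, 15 min preincubation, 25 min reaction / Detection: Epi-absorbance via hydrolysed-nitrocefin quenching of white-plate fluorescence, 480/530 nm, EDTA stop / Evaluation: percent inhibition from optical density relative to buffer-blank wells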
697 NFkB inh: inhibitors of the PMA/ionomycin-induced NF-kB reporter in 697 B cells; 697 B-cell NF-kB luciferase reporter, 16 h; inhibition, % at 4 µM; hit rate 0.33% among 330,000; AID 435022; in the data active = inhibition above about 35%
697 NFkB conf: inhibitors of the PMA/ionomycin-induced NF-kB reporter in 697 B cells, retest. AID 449746. 697 B-cell NF-kB luciferase, 16 h. hit rate 35% among 2,000. inhibition, % at 4 µM. shares compounds with 697 NFkB inh; in the data active = inhibition mostly above about 28%, no sharp cut-off; inactive = mostly below about 22%
Hits are given with their value; 0 = inactive; - = no result shown; ! = a repeat was not active. The list is not random: actives were taken first. Their share in the collection is about 4.7%.

SMILES	Mdm2-MdmX inh	Jurkat NFkB inh	VIM-2 inh	aSyn 5UTR inh	IMP-1 inh	697 NFkB inh	697 NFkB conf
COCCNC(=O)Cn1nc(-c2ccc(Cl)cc2)c2ccccc2c1=O	0	0	0	0	0	0	-
Nc1ccccc1SCC(=O)Nc1nc(-c2ccccc2)cs1	0	0	0	0	0	46.7	40.3
COC(=O)C1=C[C@@H](C(=O)OC)C2C3=C(C(=O)C24CCCCC4)[C@H](C)n2c(=O)n(-c4ccccc4)c(=O)n2[C@@H]3C1 (some centres not stated)	0	0	-	0	-	38	0
O=C(c1cc(Cl)ccc1F)N1CCCC(Nc2ccc3c(c2)OCCO3)C1 (configuration not stated)	0	0	0	0	0	0	-
O=C(Nc1ccc(F)cc1)C1CCC(CNc2c(N3CCCCC3)c(=O)c2=O)CC1 (configuration not stated)	0	0	0	0	0	38	0
CC(=O)c1cccc(NC(=O)CN2C(=O)NC(C)(C)C2=O)c1	0	0	-	-	-	0	-
Cc1cccn2c(=O)c3cc(C(=O)NC4CCCCC4)c(=N)n(CCN4CCOCC4)c3nc12	0	0	0	0	0	53.5	39.2
Cc1cc(NC(=O)c2cc(-c3ccco3)on2)no1	0	0	0	0	0	37.2	0
COc1ccc(C2C3=C(CCCC3=O)Nc3nc(-c4cc(OC)c(OC)c(OC)c4)nn32)cc1OC (configuration not stated)	0	0	0	0	0	38	0
CCOC(=O)c1cc2c(=O)n3ccccc3nc2n(C)c1=NC(=O)c1c(-c2c(F)cccc2Cl)noc1C	0	0	-	0	-	48	0
Cc1ccc(C(=O)CSc2nnc(COc3cc(C)cc(C)c3)o2)cc1	0	0	0	0	0	36	55
Cc1ccc(-c2cn(-c3ccccc3)c3[n+]2CCCS3)cc1	0	0	0	0	0	56!	35
CCc1nnc(NC(=O)CSc2nnc(-c3ccncc3)n2C)s1	0	0	0	0	0	0	-
Cc1cccc(NC(=O)CSc2nnc(-c3cc(C)n(-c4ccccc4)c3C)o2)c1C	0	0	0	0	0	71	0
Cc1nn(-c2ccc(N3CCCCC3)nn2)c(C)c1CCC(=O)Nc1ccccc1F	0	0	0	0	0	51.4	47.8
O=C(N/N=C/c1ccc(Cl)cc1Cl)c1ccc(-n2cnnn2)cc1	0	0	-	-	-	39	35
COc1cccc([C@@H]2Oc3ccc(OC)cc3C(=O)[C@H]2OC(=O)NCc2ccc3c(c2)OCO3)c1	0	0	0	0	0	0	-
Cc1[nH]c2ccccc2c1C(C[N+](=O)[O-])c1ccco1 (configuration not stated)	0	0	0	0	0	0	-
c1ccc2[nH]c(-c3cscn3)nc2c1	-	-	0	0	0	-	-
CC(C)(C)c1ccc(-c2noc(CCC(N)=O)n2)cc1	0	0	0	90.8	0	93.0	93.9
Cc1ccc(/C=C/c2nc3ccccc3s2)s1	0	0	0	71.4	0	0	0
CCOc1ccccc1NC(=O)COc1cccnc1[N+](=O)[O-]	0	0	-	-	-	0	-
Cc1ccc2c(c1)N(C(=O)CCC(=O)NCCCN1CCOCC1)CCO2	0	0	0	0	0	0	-
COc1ccc(-c2ccoc2)cc1[C@H]1[C@H]2C=CC[C@@H](C)[C@@H]2C(=O)N1Cc1ccccc1	0	0	-	0	-	46.5	39.5
Cc1ccccc1Cn1cc(NC(=O)c2cc(-c3ccco3)on2)cn1	0	0	0	0	0	37.7	0
SMILES	Mdm2-MdmX inh	Jurkat NFkB inh	VIM-2 inh	aSyn 5UTR inh	IMP-1 inh	697 NFkB inh	697 NFkB conf
Cc1ccc(Nc2nc3ccccc3nc2-n2nc(C)cc2C)cc1	0	0	0	0	0	0	-
COCCNC(=O)CSCc1nc(-c2ccc(SC)cc2)oc1C	0	0	0	0	0	84	72
CC(=O)c1c(C)[nH]c(C(=O)N2CCN(C(=O)c3ccco3)CC2)c1C	0	0	0	0	0	0	-
COc1cccc(-c2nc(-c3ccccc3)no2)c1	0	0	0	0	0	0	0
O=c1[nH]c(N/N=C/c2ccccc2Br)nnc1-c1ccccc1	0	0	0	0	0	0	-
CC(=O)NC1CCCc2c1cnn2-c1ccc(C(C)(C)C)cc1 (configuration not stated)	0	0	0	0	0	0	-
COc1cccc(C(=O)N2CCSC2=S)c1	0	0	0	0	0	0	-
CCCCCC/C=C/c1ccc(OC)c([C@H]2[C@H]3C=CC[C@@H](C)[C@@H]3C(=O)N2Cc2ccccc2)c1	0	0	-	0	-	68.0	27.9
Cc1ccc(S(=O)(=O)NC(=O)Nc2nccs2)cc1	0	0	0	0	0	0	-
COC(=O)c1cccc(C(=O)N2CCCC(C(=O)c3cc(F)ccc3F)C2)c1 (configuration not stated)	0	0	0	0	0	39	0
Cc1cccc(Nc2ccc(S(=O)(=O)N3CCOCC3)cc2[N+](=O)[O-])c1	0	0	-	-	-	0	-
O=C(NCCCN1CCCC1=O)C(=O)NCC1OCCCN1S(=O)(=O)c1cc(F)ccc1F (configuration not stated)	0	0	0	0	0	0	-
CC(C)(CSc1ncccn1)NS(=O)(=O)c1ccccc1	0	0	0	0	0	39.3	0
COc1ccc(NC(=O)c2cc3c(Cl)nc4ccccc4c3s2)cc1OC	0	0	0	0	0	44	39
COc1ccc(CC(=O)OCC(=O)NC2CCCC(C)C2C)cc1OC (configuration not stated)	0	0	-	-	-	0	-
COc1ccc(C2CC(c3cccs3)=NN2C(=O)CCC(=O)O)cc1 (configuration not stated)	0	0	0	0	0	0	-
Nc1ccc(-c2ncc(-c3ccccc3)o2)cc1	0	0	0	86	0	40	0
CCN1C(=O)[C@@H]2[C@@H](c3ccc(-c4ccc(F)cc4)c(OC)c3)N3CCCC[C@@]3(C(=O)OC)[C@@H]2C1=O	0	0	-	-	-	0	-
Cc1ccc(C(=O)OCC(=O)N(CC(C)C)c2c(N)n(Cc3ccccc3)c(=O)[nH]c2=O)o1	0	0	-	0	-	40	26
CCOc1ccc(-c2nc(CSCC(=O)NC3CCCc4ccccc43)c(C)o2)cc1 (configuration not stated)	0	0	0	0	0	0	-
CCNC(=O)N1CCCC(C(=O)c2ccc(C(F)(F)F)cc2)C1 (configuration not stated)	0	0	0	0	0	0	-
CCOC(=O)C1=C(N)n2c(s/c(=C\c3cccnc3)c2=O)=C(C(=O)OC)C1c1cccnc1 (configuration not stated)	0	0	0	0	0	37.2	0
O=C(CN(Cc1ccc(Cl)cc1)C(=O)c1csnn1)NCc1ccc(F)cc1	0	0	0	0	0	0	-
Cn1c(=N)n(CC(=O)c2ccc(Br)cc2)c2ccccc21	0	0	-	0	-	0	0
CCCCC1CCC(C(=O)N(CCOC)c2c(N)n(CCCC)c(=O)[nH]c2=O)CC1 (configuration not stated)	0	0	-	0	-	0	-
Cc1ccc(NC(=O)c2cc(=O)[nH]c3ccccc23)cc1	0	0	0	0	0	0	-
